ChEMBL document CHEMBL2163321 (J Med Chem, 2012)
pIC50: −log10 of the molar value.

Experiments:
Egl nine homolog 1 = Egl nine homolog 1 (Homo sapiens, UniProt Q9GZT9); assay: Inhibition of human PHD2 expressed in Escherichia coli by AlphaScreen assay
[1] = target: Lysine-specific demethylase 5C (Homo sapiens, UniProt P41229); assay: Inhibition of human KDM5C catalytic domain expressed in Sf9 cells using methyl lysine peptide substrate by AlphaScreen assay
How it was run: (§1)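 AlphaScreen read-out: immunodetection of the lysine methylation state of the biotinylated histone peptide product, captured on streptavidin and Protein A conjugated beads. Reactions were run in the linear range with 2OG near or below its Km.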

[2] = target: T1, Lysine-specific demethylase 7A (Homo sapiens, UniProt Q6ZMT4); assay: Inhibition of human KDM7A catalytic domain expressed in Escherichia coli by MALDI assay
T1 sequence (Q6ZMT4 whole entry): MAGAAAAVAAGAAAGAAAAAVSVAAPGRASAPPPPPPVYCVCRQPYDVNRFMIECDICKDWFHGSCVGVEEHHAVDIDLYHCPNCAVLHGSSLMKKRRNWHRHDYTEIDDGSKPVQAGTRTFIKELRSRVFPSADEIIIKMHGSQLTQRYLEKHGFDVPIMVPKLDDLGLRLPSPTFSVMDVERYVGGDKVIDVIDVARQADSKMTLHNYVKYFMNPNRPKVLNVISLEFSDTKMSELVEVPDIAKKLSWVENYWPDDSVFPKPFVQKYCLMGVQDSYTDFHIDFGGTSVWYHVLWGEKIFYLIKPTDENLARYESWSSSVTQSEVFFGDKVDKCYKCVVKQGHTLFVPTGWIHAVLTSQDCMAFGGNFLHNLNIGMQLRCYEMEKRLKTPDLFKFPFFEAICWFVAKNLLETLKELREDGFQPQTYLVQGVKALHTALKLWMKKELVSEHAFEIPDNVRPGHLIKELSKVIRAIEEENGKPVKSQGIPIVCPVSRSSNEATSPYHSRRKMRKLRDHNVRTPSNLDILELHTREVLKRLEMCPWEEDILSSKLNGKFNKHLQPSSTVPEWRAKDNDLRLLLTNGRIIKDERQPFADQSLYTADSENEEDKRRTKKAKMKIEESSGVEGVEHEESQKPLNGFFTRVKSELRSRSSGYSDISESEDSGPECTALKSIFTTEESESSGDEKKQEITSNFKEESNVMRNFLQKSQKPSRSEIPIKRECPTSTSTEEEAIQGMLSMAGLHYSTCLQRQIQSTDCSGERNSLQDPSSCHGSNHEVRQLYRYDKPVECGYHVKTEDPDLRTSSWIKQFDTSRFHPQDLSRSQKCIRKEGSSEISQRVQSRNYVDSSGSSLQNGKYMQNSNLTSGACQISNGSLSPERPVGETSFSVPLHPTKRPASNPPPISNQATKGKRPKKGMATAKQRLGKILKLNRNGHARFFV

[3] = target: Lysine-specific demethylase 6B (Homo sapiens, UniProt O15054); assay: Inhibition of human KDM6B catalytic domain expressed in Escherichia coli using methyl lysine peptide substrate by AlphaScreen assay
How it was run: as §1

[4] = target: Hypoxia-inducible factor 1-alpha inhibitor (Homo sapiens, UniProt Q9NWT6); assay: Inhibition of human FIH expressed in Escherichia coli by MALDI assay
[5] = Inhibition of human KDM3A catalytic domain expressed in Sf9 cells methyl lysine peptide substrate by AlphaScreen assay
How it was run: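 AlphaScreen activity assay run within the linear range of the reaction. It immunodetects the lysine methylation state of a biotin-conjugated histone peptide product, using Streptavidin- and Protein A-conjugated beads.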

[6] = target: T2, Lysine-specific demethylase 4E (Homo sapiens, UniProt B2RXH2); assay: Inhibition of human KDM4E expressed in Escherichia coli using methyl lysine peptide substrate by AlphaScreen assay
T2 sequence (B2RXH2 whole entry): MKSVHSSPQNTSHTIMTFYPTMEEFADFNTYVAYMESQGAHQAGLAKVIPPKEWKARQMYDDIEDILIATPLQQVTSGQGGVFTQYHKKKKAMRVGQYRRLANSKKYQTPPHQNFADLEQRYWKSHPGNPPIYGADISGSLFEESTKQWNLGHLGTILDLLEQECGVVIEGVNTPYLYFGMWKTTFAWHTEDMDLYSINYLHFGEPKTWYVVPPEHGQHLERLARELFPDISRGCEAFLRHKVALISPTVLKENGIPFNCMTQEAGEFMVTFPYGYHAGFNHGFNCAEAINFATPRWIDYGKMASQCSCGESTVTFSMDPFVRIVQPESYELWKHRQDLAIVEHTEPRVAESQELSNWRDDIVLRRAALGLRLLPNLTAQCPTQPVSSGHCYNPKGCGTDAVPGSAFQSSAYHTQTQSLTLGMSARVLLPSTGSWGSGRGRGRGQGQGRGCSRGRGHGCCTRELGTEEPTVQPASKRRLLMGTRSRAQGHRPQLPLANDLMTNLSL
How it was run: as §1

[7] = target: T3, Gamma-butyrobetaine dioxygenase (Homo sapiens, UniProt O75936); assay: Inhibition of human BBOX1 by fluorescence based assay
T3 sequence (O75936 whole entry): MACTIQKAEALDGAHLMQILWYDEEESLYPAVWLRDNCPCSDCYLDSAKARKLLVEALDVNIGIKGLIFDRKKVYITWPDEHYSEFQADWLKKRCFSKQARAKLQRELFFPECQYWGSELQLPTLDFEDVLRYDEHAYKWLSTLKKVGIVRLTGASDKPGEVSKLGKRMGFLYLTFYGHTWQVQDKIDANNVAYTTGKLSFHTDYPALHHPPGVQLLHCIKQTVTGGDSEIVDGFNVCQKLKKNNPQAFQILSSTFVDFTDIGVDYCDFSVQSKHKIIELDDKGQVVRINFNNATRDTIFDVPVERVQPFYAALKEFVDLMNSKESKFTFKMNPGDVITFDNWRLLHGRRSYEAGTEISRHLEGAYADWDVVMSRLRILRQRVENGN

[8] = target: T4, Lysine-specific demethylase 2A (Homo sapiens, UniProt Q9Y2K7); assay: Inhibition of human KDM2A expressed in Escherichia coli using methyl lysine peptide substrate by AlphaScreen assay
T4 sequence (Q9Y2K7 whole entry): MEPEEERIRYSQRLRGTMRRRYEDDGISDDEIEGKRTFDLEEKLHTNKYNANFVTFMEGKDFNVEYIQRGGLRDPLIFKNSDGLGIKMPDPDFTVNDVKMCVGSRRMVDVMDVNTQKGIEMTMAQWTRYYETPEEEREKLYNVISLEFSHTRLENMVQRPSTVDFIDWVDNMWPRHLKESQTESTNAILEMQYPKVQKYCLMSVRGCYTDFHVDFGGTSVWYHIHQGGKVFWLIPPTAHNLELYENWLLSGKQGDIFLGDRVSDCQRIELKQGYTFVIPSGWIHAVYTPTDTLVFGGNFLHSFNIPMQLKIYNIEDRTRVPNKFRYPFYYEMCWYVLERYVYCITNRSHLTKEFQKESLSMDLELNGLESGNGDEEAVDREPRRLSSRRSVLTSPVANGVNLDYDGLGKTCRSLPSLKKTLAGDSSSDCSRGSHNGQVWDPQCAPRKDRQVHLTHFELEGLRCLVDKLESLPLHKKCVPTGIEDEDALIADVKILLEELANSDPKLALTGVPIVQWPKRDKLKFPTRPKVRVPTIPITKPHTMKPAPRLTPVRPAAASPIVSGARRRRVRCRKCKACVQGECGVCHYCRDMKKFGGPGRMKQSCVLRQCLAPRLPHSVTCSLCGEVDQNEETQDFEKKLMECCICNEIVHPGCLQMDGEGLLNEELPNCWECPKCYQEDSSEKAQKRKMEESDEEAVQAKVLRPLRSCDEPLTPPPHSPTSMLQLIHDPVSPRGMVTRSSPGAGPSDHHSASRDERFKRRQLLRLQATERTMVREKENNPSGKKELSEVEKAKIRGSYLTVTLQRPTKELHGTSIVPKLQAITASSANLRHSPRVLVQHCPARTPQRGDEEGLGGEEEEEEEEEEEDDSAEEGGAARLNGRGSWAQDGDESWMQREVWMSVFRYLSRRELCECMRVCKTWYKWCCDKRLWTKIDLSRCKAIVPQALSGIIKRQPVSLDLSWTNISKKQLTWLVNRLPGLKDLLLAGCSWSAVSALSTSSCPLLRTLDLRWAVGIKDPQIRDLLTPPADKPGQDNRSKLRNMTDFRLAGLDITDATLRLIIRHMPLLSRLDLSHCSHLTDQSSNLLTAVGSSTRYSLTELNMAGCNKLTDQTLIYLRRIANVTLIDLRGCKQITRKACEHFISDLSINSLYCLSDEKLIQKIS

[9] = target: Histone lysine demethylase PHF8 (Homo sapiens, UniProt Q9UPP1); assay: Inhibition of human PHF8 expressed in Escherichia coli using methyl lysine peptide substrate by AlphaScreen assay
Sequence of Histone lysine demethylase PHF8 (Q9UPP1 whole entry): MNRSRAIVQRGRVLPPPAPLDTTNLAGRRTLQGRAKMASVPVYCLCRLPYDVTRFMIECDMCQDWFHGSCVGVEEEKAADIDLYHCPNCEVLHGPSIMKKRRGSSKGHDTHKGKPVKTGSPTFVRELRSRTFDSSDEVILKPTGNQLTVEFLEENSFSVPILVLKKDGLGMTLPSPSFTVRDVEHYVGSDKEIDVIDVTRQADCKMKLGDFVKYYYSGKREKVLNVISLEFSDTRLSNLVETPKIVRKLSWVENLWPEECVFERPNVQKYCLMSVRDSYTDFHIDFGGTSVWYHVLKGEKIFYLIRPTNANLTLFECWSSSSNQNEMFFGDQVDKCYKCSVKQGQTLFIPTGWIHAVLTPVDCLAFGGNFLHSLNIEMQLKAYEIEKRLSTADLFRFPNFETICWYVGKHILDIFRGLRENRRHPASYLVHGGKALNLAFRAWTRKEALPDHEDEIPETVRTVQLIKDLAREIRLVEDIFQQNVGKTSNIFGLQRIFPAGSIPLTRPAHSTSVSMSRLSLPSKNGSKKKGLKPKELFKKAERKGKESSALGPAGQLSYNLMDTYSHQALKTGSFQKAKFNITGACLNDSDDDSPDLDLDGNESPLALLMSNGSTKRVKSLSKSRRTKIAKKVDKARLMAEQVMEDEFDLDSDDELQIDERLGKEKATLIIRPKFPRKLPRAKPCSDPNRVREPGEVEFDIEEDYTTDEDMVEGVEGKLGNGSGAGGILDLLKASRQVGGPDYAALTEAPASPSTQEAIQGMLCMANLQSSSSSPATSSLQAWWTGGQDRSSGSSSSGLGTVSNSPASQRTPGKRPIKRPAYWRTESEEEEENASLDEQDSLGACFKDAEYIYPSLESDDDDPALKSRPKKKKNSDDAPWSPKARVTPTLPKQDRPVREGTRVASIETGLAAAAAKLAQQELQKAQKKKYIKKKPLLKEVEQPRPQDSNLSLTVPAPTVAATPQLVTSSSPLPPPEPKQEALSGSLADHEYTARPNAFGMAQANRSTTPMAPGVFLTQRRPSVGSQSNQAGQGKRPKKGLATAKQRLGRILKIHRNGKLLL

Sequence of Lysine-specific demethylase 5C (P41229 whole entry, the tested form may be a part): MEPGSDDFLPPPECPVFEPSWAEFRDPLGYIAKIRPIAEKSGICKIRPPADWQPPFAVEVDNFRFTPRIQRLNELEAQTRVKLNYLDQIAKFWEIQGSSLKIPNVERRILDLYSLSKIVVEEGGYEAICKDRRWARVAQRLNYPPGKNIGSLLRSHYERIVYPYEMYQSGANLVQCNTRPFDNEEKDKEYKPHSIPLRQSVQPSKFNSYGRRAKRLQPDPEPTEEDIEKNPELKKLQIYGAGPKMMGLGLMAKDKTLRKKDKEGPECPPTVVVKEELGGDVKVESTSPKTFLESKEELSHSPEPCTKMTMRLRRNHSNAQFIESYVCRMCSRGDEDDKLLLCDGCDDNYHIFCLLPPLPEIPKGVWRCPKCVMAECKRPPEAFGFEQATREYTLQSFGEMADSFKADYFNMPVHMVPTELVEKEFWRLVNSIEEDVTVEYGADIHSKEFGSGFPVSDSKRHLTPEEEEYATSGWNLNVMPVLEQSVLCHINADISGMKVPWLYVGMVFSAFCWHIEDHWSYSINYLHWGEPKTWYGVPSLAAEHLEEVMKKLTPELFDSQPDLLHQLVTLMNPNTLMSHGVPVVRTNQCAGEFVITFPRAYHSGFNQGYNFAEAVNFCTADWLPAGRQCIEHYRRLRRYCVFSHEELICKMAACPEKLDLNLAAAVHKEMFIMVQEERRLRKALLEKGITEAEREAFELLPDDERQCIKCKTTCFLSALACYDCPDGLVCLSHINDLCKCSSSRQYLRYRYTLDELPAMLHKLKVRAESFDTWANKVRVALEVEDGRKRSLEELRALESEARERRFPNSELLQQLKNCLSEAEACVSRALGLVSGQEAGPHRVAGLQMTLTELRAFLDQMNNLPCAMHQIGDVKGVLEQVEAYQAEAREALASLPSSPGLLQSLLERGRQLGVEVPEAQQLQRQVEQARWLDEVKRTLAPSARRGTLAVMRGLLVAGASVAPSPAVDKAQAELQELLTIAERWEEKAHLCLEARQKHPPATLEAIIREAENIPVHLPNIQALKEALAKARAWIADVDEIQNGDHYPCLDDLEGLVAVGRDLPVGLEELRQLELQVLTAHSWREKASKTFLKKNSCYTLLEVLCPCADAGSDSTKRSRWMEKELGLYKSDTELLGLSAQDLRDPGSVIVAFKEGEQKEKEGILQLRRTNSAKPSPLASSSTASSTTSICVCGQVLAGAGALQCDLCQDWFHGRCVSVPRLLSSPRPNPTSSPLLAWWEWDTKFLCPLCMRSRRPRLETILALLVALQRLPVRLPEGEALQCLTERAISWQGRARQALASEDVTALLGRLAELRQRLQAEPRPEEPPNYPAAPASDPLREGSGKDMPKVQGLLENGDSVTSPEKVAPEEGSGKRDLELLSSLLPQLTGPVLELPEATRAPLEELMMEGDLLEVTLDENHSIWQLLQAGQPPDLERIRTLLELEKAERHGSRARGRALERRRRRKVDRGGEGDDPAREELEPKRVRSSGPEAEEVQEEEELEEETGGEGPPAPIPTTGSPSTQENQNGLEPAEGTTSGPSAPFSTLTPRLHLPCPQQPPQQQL
Sequence of Lysine-specific demethylase 6B (O15054 whole entry, the tested form may be a part): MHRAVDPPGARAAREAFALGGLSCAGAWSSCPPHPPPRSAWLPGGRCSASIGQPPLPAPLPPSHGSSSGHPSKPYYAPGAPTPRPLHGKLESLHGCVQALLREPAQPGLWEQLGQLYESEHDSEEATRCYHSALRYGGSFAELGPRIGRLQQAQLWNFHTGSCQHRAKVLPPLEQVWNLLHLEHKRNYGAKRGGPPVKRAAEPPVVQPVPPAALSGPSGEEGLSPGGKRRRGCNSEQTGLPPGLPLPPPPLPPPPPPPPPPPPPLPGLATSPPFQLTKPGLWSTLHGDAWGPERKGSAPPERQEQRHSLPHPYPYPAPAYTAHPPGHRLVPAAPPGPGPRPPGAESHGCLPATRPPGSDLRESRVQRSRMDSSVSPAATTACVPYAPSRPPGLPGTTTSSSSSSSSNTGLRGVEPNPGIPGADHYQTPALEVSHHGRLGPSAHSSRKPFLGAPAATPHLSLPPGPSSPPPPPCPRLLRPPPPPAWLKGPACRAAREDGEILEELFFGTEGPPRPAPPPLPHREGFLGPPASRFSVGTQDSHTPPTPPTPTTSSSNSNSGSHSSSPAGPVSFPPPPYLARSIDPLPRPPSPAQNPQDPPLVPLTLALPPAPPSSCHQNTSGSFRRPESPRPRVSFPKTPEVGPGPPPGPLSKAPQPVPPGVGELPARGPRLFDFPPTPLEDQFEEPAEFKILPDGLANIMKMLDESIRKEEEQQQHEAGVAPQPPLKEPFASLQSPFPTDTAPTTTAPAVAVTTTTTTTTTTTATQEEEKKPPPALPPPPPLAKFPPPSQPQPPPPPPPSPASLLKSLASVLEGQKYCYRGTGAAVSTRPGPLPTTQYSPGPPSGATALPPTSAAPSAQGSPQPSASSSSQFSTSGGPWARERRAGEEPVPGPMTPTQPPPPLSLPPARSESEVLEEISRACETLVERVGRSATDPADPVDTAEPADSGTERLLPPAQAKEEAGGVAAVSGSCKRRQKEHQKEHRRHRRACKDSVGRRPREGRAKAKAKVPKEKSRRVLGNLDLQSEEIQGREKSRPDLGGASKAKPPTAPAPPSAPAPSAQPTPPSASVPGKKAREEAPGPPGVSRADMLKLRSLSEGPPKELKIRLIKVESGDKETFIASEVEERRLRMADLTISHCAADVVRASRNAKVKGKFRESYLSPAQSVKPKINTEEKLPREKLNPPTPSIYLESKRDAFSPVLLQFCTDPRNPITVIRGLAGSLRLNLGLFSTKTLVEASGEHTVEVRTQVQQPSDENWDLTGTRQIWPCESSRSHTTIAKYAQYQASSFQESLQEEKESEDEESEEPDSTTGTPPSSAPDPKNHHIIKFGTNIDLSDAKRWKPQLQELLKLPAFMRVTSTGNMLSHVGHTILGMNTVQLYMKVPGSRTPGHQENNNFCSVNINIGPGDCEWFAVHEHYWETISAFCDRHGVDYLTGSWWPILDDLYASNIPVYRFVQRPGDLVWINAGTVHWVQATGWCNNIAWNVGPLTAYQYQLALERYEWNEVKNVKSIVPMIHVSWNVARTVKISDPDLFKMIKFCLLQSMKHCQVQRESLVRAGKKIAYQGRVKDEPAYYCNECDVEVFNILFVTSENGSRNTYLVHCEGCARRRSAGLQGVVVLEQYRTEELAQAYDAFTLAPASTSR
Sequence of Egl nine homolog 1 (Q9GZT9 whole entry, the tested form may be a part): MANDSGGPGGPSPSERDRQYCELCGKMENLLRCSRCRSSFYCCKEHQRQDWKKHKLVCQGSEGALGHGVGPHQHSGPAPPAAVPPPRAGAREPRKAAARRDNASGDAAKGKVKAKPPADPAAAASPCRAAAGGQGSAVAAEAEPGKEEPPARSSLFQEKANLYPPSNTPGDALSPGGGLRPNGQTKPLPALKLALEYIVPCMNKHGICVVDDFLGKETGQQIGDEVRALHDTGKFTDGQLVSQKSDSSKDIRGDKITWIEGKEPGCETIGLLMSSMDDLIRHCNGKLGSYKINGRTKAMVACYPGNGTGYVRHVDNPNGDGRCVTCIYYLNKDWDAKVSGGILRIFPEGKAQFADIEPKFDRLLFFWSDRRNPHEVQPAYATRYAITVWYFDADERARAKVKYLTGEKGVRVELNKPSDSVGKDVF
Sequence of Hypoxia-inducible factor 1-alpha inhibitor (Q9NWT6 whole entry, the tested form may be a part): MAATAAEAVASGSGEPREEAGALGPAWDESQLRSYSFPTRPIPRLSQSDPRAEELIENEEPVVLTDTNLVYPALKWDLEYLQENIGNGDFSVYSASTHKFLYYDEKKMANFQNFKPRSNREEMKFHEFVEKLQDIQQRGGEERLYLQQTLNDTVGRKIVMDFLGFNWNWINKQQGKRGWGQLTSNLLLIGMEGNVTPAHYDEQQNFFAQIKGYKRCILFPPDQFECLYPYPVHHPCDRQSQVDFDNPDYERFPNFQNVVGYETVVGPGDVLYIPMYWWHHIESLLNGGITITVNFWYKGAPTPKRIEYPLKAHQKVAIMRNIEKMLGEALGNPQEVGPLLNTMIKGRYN

| Structure (SMILES) | pIC50 (Egl nine homolog 1) | pIC50 [1] | pIC50 [2] | pIC50 [3] | pIC50 [4] | pIC50 [5] | pIC50 [6] | pIC50 [7] | pIC50 [8] | pIC50 [9] |
| --- | --- | --- | --- | --- | --- | --- | --- | --- | --- | --- |
| CN(C)NC(=O)CCC(=O)O | < 4.00 | < 4.00 | 5.68 | < 4.00 | < 4.00 | 3.90 | < 4.00 | < 4.00 | – | – |
| C[N+](C)(C)NC(=O)CCC(=O)O | < 4.00 | < 4.00 | – | < 4.00 | < 4.00 | < 4.00 | < 4.00 | < 4.00 | 4.20 | 4.46 |
| CNNC(=O)CCC(=O)O | 4.85 | 5.96 | – | < 4.00 | < 4.00 | < 4.00 | 5.37 | < 4.00 | 6.43 | 5.47 |
| NNC(=O)CCC(=O)O | < 4.00 | 6.32 | – | < 4.00 | < 4.00 | < 4.00 | 6.70 | < 4.00 | 6.60 | 6.32 |
| CN(C)N(C)C(=O)CCC(=O)O | < 4.00 | < 4.00 | – | < 4.00 | < 4.00 | < 4.00 | < 4.00 | < 4.00 | 5.43 | 4.94 |
| CC(C)NC(=O)CCC(=O)O | < 4.00 | < 4.00 | – | < 4.00 | < 4.00 | < 4.00 | < 4.00 | < 4.00 | < 4.00 | < 4.00 |
| CN(C)OC(=O)CCC(=O)O | 5.20 | 4.38 | – | 4.38 | < 4.00 | < 4.00 | < 4.00 | < 4.00 | 5.04 | 5.16 |
| CN(C)NC(=O)CCC(=O)NN(C)C | < 4.00 | < 4.00 | – | < 4.00 | < 4.00 | < 4.00 | < 4.00 | < 4.00 | < 4.00 | 3.93 |
| O=C(O)CCC(=O)NO | 4.71 | 5.72 | – | 5.96 | < 4.00 | 5.52 | 6.40 | < 4.00 | 6.37 | 5.77 |
| CC(=O)CC(=O)CCC(=O)O [SUCCINYLACETONE] | < 4.00 | 5.35 | – | 4.78 | < 4.00 | 4.90 | 4.62 | < 4.00 | 6.24 | 5.64 |
